A selection: hits, their analogues and other compounds. The true share with any hit is near 2.1%.
MC4R barr agon: activates human MC4R beta-arrestin recruitment | hit rate 0.98% among 360,000 | AID 540308 | activation, % at 8.9 µM | U2OS MC4R beta-arrestin complementation, luminescence; percent of melanotan II response, DMSO zero;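 active = activation above a per-plate cutoff, the mean activation of sample wells on that plate plus 3 SD, cut at about 8% in these data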
TLR9-MyD88 inh: inhibitors of human TLR9-MyD88 binding | hit rate 0.21% among 340,000 | CHO BLA complementation TLR9-MyD88, CCF4 FRET ratio | inhibition, % at 4.98 µM | Q9NR96+Q99836 | AID 504734;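 active = inhibition above the mean over all tested compounds plus 3 SD, cut at about 21% in these data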;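 also: 0% = DMSO only wells and 100% = clavulanate BLA inhibitor control wells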
NOD2 RIPK2 PPI: inhibitors of human NOD2-RIPK2 interaction | O43353 | CHO BLA complementation NOD2-RIPK2, CCF4 ratio | inhibition, % at 4.98 µM | hit rate 0.38% among 360,000; in the data active = inhibition above about 21%;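 also: 0% = vehicle only and 100% = reference blocker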
Target sequence (O43353 whole entry, looked up): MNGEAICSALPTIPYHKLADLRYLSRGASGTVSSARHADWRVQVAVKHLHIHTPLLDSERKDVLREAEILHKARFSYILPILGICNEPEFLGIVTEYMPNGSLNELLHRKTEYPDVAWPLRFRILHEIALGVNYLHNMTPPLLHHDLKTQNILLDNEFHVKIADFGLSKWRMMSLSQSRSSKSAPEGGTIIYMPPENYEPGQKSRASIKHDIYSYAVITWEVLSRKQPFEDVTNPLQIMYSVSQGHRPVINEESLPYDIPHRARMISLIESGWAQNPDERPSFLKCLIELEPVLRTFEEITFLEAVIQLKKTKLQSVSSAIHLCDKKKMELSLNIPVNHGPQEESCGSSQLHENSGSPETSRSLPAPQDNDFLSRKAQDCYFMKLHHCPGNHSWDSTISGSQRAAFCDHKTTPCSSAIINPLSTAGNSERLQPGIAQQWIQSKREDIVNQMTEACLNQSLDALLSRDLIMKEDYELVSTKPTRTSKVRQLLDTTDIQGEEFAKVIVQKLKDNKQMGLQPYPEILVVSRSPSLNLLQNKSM
MC4R antagonist: antagonists of human melanocortin 4 receptor (MC4R). P32245. MC4R-expressing cells, MTII-stimulated cAMP, LANCE TR-FRET. inhibition, % at 6.5 µM. hit rate 0.48% among 360,000. AID 540295;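 active = inhibition above its plate's cutoff, the mean of tested wells on that plate plus 3 SD, cut at about 29% in these data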;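 also: 0% = Melanotan II alone and 100% = Melanotan II plus saturating MCL0020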
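Test system: U2OS cells stably expressing human melanocortin 4 receptor (MC4R); also added: Melanotan II challenge; compound: 6.5 µM single dose; timing: 30-min compound preincubation, 1-h Melanotan II challenge, 1-h detection, room temperature; signal: Eu-cAMP/anti-cAMP TR-FRET, emission 671 nm; repeats: one well per compound, no replicates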
MIN6 prolif: inducers of beta-cell replication in MIN6 cells; MIN6 cells proliferation, ATPlite luminescence, 48 h; cells starved in 0.2% serum; 100% = growth in 10% serum; proliferation, % at 10 µM; hit rate 0.29% among 330,000; AID 2380;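 active = compounds whose signal lies at least 3.5 SD above the mean of all wells on their plate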;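 also: 0% = DMSO-treated cells in low-serum medium and 100% = 10% serum control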
TLR4-MyD88 BLA: TLR4-MyD88 interaction inhibition in cells; AID 861; HeLa CL3-4 TLR4/MyD88 BLA complementation, FRET ratio; hit rate 0.18% among 200,000; inhibition, % at 8.4 µM; in the data active = inhibition above about 25%;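 also: 0% = vehicle and 100% = reference inhibitor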
NOD2-RIPK2 conf: confirmation of human NOD2-RIPK2 interaction inhibitors; CHO cells, NOD2-RIPK2 BLA complementation, CCF4 FRET; AID 624370; hit rate 70% among 1,200; shares compounds with NOD2 RIPK2 PPI; inhibition, % at 4.98 µM;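 active = mean inhibition across replicates above a set limit taken from the earlier primary screen, cut at about 21% in these data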;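 also: 0% = DMSO-only wells and the high end = clavulanate BLA-blocked wells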
BLA counter: hits BLA reporter in NOD2-RIPK2 inhibitor counterscreen; shares compounds with NOD2 RIPK2 PPI; CHO BLA reporter, CCF4 FRET ratio; inhibition, % at 4.98 µM; hit rate 57% among 1,200; AID 624371;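 active = mean inhibition above the low-control mean inhibition plus three low-control SD, cut at about 11% in these data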;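 also: 0% = DMSO only wells and 100% = clavulanate high control wells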
Starred values were filed as active, the others as inactive; nt = not tested or not shown.

SMILES	MC4R barr agon	TLR9-MyD88 inh	NOD2 RIPK2 PPI	MC4R antagonist	MIN6 prolif	TLR4-MyD88 BLA	NOD2-RIPK2 conf	BLA counter
CCOCCCNCc1ccc(OC)cc1	-2.3	-10.5	-19.7	-4.0	2.7	13.2	nt	nt
CCN(CC)c1ccc2c(C)c(Cl)c(=O)oc2c1	2.5	7.8	14.7	9.0	2.4	16.2	nt	nt
O=C1C(=O)c2cccnc2-c2ncccc21	nt	nt	40.8*	nt	nt	nt	2.9	3.8
CC(=O)Nc1ccc(Sc2ccc([N+](=O)[O-])o2)cc1	-2.0	6.6	29.0*	26.1	nt	nt	46.8*	15.7*
Cc1ccc(NC(=O)c2ccc(NS(=O)(=O)c3cccc4cccnc34)cc2)cc1	-1.5	4.9	-3.9	7.1	-2.7	nt	nt	nt
O=C(NCc1ccc2c(c1)OCO2)c1nc(S(=O)(=O)Cc2ccccc2F)ncc1Cl	-5.6	14.2	79.3*	0.2	-7.9	nt	54.9*	14.3*
O=c1[nH]c2cc3c(cc2cc1CN(Cc1nnnn1CC1CCCO1)C1CCCC1)OCO3 (configuration not stated)	-1.0	18.1	39.0*	2.0	-0.5	-2.6	-4.5	0.8
COc1cccc(CNC(=O)C2CCN(S(=O)(=O)c3ccc4c(c3)CC(C)N4C(C)=O)CC2)c1 (configuration not stated)	-1.4	4.0	-15.1	1.3	-5.2	nt	nt	nt
COc1ccc(Nc2nnc(SCC(=O)N3CC(=O)Nc4ccccc43)s2)cc1	1.9	-1.4	26.6*	6.9	-2.1	3.0	3.5	-7.6
O=c1ccsn1Cc1ccccc1	2.7	1.7	27.0*	-18.7	-5.5	7.5	-3.7	1.2
CN(C)S(=O)(=O)n1cnc(-c2ccccc2)c1-c1ccccc1	-2.5	-4.3	35.3*	4.3	0.8	-2.3	2.0	-2.1
COc1cc(/C=C2/C(=N)N3C=CSC3=NC2=O)ccc1OCCOc1ccc(NC(C)=O)cc1	0.6	-10.2	2.8	7.3	-1.9	-3.1	nt	nt
CCOC(=O)[C@]12Cc3c(cc(OC)c(OC)c3OC)[C@H]1N(C1CCCCC1)C(=O)c1cc(OC)ccc12	nt	nt	29.8*	nt	nt	nt	28.2*	-4.4
Cc1cc(C)c2c(=O)n(CC(=O)Nc3ccc(Cl)cc3)sc2n1	1.0	17.9	30.9*	4.3	-5.9	nt	35.6*	6.1
O=C(Nc1nc2c(cc3c4c(cccc42)CC3)s1)c1ccccc1Cl	-0.8	2.3	-0.8	14.4	0.0	5.5	nt	nt
Cc1cccc(NC(=O)CSc2cc(C(=O)c3nccn3C)c3ccccc3n2)c1	-1.3	-14.3	-1.1	3.6	2.2	-5.2	nt	nt
CCc1cccc2c(N=O)c(O)[nH]c12	0.8	19.6	3.3	-16.5	0.0	4.5	nt	nt
O=C(Nc1cccc(N2C(=O)C=CC2=O)c1)c1cccs1	-5.4	29.6*	21.5*	6.3	-7.0	nt	73.5*	11.8*
O=C(COC(=O)c1ccc(O)cc1)Nc1ccc(Cl)cc1	nt	nt	nt	nt	0.8	3.2	nt	nt
O=C(NCc1ccc2c(c1)OCO2)c1nc(S(=O)(=O)Cc2ccccc2)ncc1Cl	-5.7	-0.2	35.9*	0.8	-7.7	nt	29.4*	6.2
O=C(COC(=O)Cc1c(Cl)cccc1Cl)NCc1ccccc1	-0.6	-13.7	-7.5	5.2	nt	nt	nt	nt
Cc1[nH]nc(C(F)(F)F)c1N=NN1CCOCC1	-1.5	-2.1	44.3*	-2.3	nt	nt	12.4	-3.7
Cc1ccc(-n2nc3c(N4CCC(C(=O)NCc5ccccc5C)CC4)nnc(C)c3c2C)cc1	9.6*	5.7	24.0*	9.6	-4.7	nt	36.5*	7.4
CCOC(=O)C1=C(C)Nc2sc(C(=O)c3ccc(C)cc3)c(N)c2C1c1ccc(C(=O)OC)cc1 (configuration not stated)	-3.4	17.9	41.5*	5.3	0.0	13.5	8.8	17.0*
O=C(C(=Cc1ccc(F)cc1)C(=O)c1ccccc1)c1ccccc1	nt	nt	29.0*	nt	nt	nt	12.8	-3.0
SMILES	MC4R barr agon	TLR9-MyD88 inh	NOD2 RIPK2 PPI	MC4R antagonist	MIN6 prolif	TLR4-MyD88 BLA	NOD2-RIPK2 conf	BLA counter
O=C(NCc1cccs1)c1cnc(Cl)c(Cl)c1	-2.0	-1.9	1.8	20.6	-4.7	6.9	nt	nt
O=C1OCCN1C(=O)[C@H]1[C@H](c2ccccc2)C(c2cccc(Cl)c2)=NN1c1ccc(Br)cc1	0.1	-5.5	30.7*	8.2	nt	nt	15.8	46.9*
CCOC(=O)C1=C(C)N(C)C(C)=C(C(=O)OCC)C1c1ccccc1	1.0	-25.4	53.0*	-6.5	-0.3	0.0	-8.0	-2.4
COc1ccc(S(=O)(=O)Cc2ccc(C(=O)NCc3ccccc3)o2)cc1	-2.1	1.5	-6.5	4.0	-2.5	nt	nt	nt
CCN(CC)c1ccc(/C=C2\SC(=O)N(C(C)C)C2=O)o1	-1.9	nt	55.9*	9.2	-4.1	nt	11.8	10.5*
Cc1cc(SCC(=O)OC/C(O)=C(\C#N)c2nc3ccccc3[nH]2)c(C)cc1Br	1.0	0.7	-5.3	7.6	-1.6	7.9	nt	nt
CN1OC[C@@H]2CN(S(=O)(=O)c3ccccc3)[C@H](c3ccccc3Br)C[C@@H]21	nt	nt	32.7*	nt	nt	nt	-4.7	-4.6
Cc1cc(N(CC(=O)NC(C)C)S(C)(=O)=O)ccc1Br	4.1	-12.9	24.2*	-5.2	0.0	1.9	-6.7	-3.3
CCN(CC)c1ccc(-c2nn3c(-c4ccccc4OC)nnc3s2)cc1	0.6	-3.8	22.5*	-22.1	-5.9	-9.1	13.7	-7.3
CCOC(=O)c1ccc(NC(=O)Nc2ccon2)cc1	-0.8	10.5	22.3*	-23.6	-5.3	nt	21.2*	-1.6
COc1ccccc1C(=O)N/N=C(\C)CC(=O)Nc1ccccc1NC(C)=O	-1.4	-1.5	-9.9	-5.8	-2.7	nt	nt	nt
CCOC(=O)Cn1c2ccc(OC)cc2c2nc3ccccc3nc21	-2.2	-4.6	-0.1	-3.7	-4.6	4.2	nt	nt
CCC1CCCCN1C(=O)COC(=O)CN(C)S(=O)(=O)c1ccc(NC(C)=O)cc1 (configuration not stated)	-4.9	2.1	0.0	4.6	6.4	nt	nt	nt
Cc1ccc(Nc2cc(C)nc(-c3ccccc3O)n2)cc1	0.4	-7.1	-6.3	-13.1	-4.6	-3.8	nt	nt
N#Cc1ccc(CSc2nnc(-c3cccs3)n2-c2ccccc2)cc1	-1.1	-0.7	5.0	0.8	-1.9	-4.7	nt	nt
